Converted amounts (≈) assume the structure as drawn.
Assays:
Type in all cases: functional
[1] = system: Acinetobacter baumannii; assay: Antibacterial activity against colistin-resistant Acinetobacter baumannii ATCC 19606R harboring pAL840 plasmid encoding intact lpxA gene by broth microdilution method
Procedure, shortened: (§1)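 Broth microdilution MIC in cation-adjusted Mueller-Hinton broth following the CLSI protocol, read in μg/ml. Strains were kept on Mueller-Hinton agar and cultured at 37°C. 19606R was selected directly on 10 μg/ml colistin and maintained with it. The pWH1266 or pAL840 transformants of 19606R were introduced by electroporation and selected on 100 μg/ml ampicillin.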

[2] = system: Acinetobacter baumannii; assay: Antibacterial activity against Acinetobacter baumannii ATCC 19606 by broth microdilution method; procedure, shortened: as §1
[3] = system: Acinetobacter baumannii; assay: Antibacterial activity against colistin-resistant Acinetobacter baumannii ATCC 19606R exhibiting complete loss of lipopolysaccharide production by broth microdilution method; procedure, shortened: as §1
[4] = system: Acinetobacter baumannii; assay: Antibacterial activity against colistin-resistant Acinetobacter baumannii ATCC 19606R harboring empty plasmid pWH1266 by broth microdilution method; procedure, shortened: as §1

Compound	MIC [1] [µg/mL]	MIC [2] [µg/mL]	MIC [3] [µg/mL]	MIC [4] [µg/mL]
CO/N=C(\C(=O)N[C@@H]1C(=O)N2C(C(=O)[O-])=C(C[N+]3(C)CCCC3)CS[C@H]12)c1csc(N)n1	16 (≈ 33.3 µM)	16 (≈ 33.3 µM)	0.125 (≈ 0.26 µM)	0.125 (≈ 0.26 µM)
CC[C@H]1OC(=O)[C@H](C)[C@@H](O[C@H]2C[C@@](C)(OC)[C@@H](O)[C@H](C)O2)[C@H](C)[C@@H](O[C@@H]2O[C@H](C)C[C@H](N(C)C)[C@H]2O)[C@](C)(O)C[C@@H](C)CN(C)[C@H](C)[C@@H](O)[C@]1(C)O [AZITHROMYCIN]	64 (≈ 85.4 µM)	64 (≈ 85.4 µM)	2 (≈ 2.67 µM)	2 (≈ 2.67 µM)
POLYMYXIN B	0.5	0.5	> 128	> 128
